Measurements from different studies.
Compare with care: the assays were run in different laboratories. ≈ marks a conversion by molar mass, not a printed value.

With `CC(c1cncnc1)n1c(=S)[nH]c2ccc(Cl)cc2c1=O` (centres unmarked) the Papp B→A was 38.4 ×10⁻⁶ cm/s (Caco-2; 10 µM, 90 min, pH 7.4).
`C/C=C1/CN2CC[C@@]34c5cc(O)ccc5N(C)[C@]35OC[C@@]4(C(=O)OC)[C@H]1C[C@H]25` gave a Papp B→A of 30.9 ×10⁻⁶ cm/s (Caco-2; 10 µM, 2 h, pH 7.4).
The tissue/plasma ratio of `Cl.Cn1c(=O)n(CCCCN2CCC3(CC2)OCc2ccccc23)c2ccccc21` is reported as 0.48 (male Sprague-Dawley rat, brain; intravenous, 10 mg/kg).
`O=c1c2cc(Cl)c(CO)cc2[nH]c(=S)n1Cc1cncnc1` gave a Papp A→B of 14 ×10⁻⁶ cm/s (Caco-2; 10 µM, 90 min, pH 7.4).
For `CC[C@H](C)[C@H]1C(=O)N[C@H]([C@H](C)O)C(=O)NCC(=O)N[C@@H](CC(C)C)C(=O)N2CCC[C@H]2C(=O)N[C@@H](Cc2ccc(O)cc2)C(=O)N[C@H](CC(C)C)C(=O)N2CCC[C@@H]2C(=O)NCC(=O)N[C@@H](Cc2ccc(O)cc2)C(=O)N1C`, the solubility was 933 µM (≈ 1020 µg/mL) (aqueous buffer; 18 h, pH 7.4).
`C/C=C1/CN2CC[C@]34C(=C(C(=O)OC)[C@H]1C[C@H]23)Nc1ccccc14` has a Papp A→B of 38.1 ×10⁻⁶ cm/s (Caco-2; 10 µM, 2 h, pH 7.4).
For `CC=CCC(C)C1OC(=O)C(C(C)C)N(C)C(=O)C(CC(C)C)N(C)C(=O)C(CC(C)C)N(C)C(=O)C(C)NC(=O)C(C)NC(=O)C(CC(C)C)N(C)C(=O)C(C(C)C)NC(=O)C(CC(C)C)N(C)C(=O)CN(C)C(=O)C(CC)NC(=O)C1NC` (centres unmarked), the solubility was 91 µM (≈ 109 µg/mL) (aqueous buffer; 18 h, pH 7.4).
`COc1cc(C2C3=C(COC3=O)N(CCO)c3cc4c(cc32)CCC4)cc(OC)c1OC` (centres unmarked) has an MTD of ≥ 400 mg/kg (general toxicity; female C57BL/6 mouse; intraperitoneal, single dose).
